# Compound activity: PubChem BioAssay, several laboratories
# M1 ag = agonists of M1 muscarinic receptor; AID 626; 3% of 64,000 active; B-score at 10 µM; CHO-M1 cells, Fluo-4 calcium fluorescence, agonist mode; active compounds read high;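 active = fluorescence rise, raw or as B-score row- and column-corrected plate score, outside the 99.7% band of its plate's samples, either direction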
# RORA act = activates the human nuclear receptor RORA | P35398 | CHO-K1 Gal4-RORA LBD luciferase reporter, luminescence; percent increase over mock-subtracted basal signal | activation, % at 10 µM | 1.5% of 65,000 active | AID 560;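 active = activation above the mean of all tested compounds plus 3 SD, cut at about 49% in these data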;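 note: 0% = DMSO-treated RORA cells and 100% = added signal equal to DMSO minus mock-transfected cells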
# SF-1 act = SF-1 (human) activation. CHO-K1 Gal4-SF-1 LBD luciferase reporter; % increase over DMSO SF-1-specific signal. activation, % at 10 µM. Q13285. 1.9% of 65,000 active;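 active = activation above the mean activation of all tested compounds plus 3 SD, cut at about 50% in these data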
# Target sequence (Q13285 whole entry, looked up, the tested form may be a part): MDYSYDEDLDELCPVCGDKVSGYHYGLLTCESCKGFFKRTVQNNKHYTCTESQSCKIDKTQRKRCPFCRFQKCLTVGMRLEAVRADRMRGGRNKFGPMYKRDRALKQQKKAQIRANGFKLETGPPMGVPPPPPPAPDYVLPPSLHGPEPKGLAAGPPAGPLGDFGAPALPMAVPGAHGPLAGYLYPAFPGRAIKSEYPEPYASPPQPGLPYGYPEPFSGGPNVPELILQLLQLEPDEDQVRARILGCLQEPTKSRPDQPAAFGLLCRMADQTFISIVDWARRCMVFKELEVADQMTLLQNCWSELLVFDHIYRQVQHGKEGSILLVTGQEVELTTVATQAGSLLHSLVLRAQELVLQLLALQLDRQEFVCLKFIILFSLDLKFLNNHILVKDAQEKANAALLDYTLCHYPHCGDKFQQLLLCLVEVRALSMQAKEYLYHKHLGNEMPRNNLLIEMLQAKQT
#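 Test system: CHO-K1 cells co-transfected with Gal4 DBD–human SF-1 LBD, 5xGal4 luciferase reporter. Quantity: 4,000 cells per well. Compound: 10 µM only. Incubation: compound added 1 h post-seeding, 20 h exposure at 37 °C, 5% CO2. Detection: SteadyLite luciferase luminescence. Replication: one test per compound.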
# HePTP inh = human HePTP phosphatase inhibition; P35236; recombinant HePTP phosphatase activity, OD absorbance; inhibition, % at 20 µM; 0.64% of 110,000 active; AID 521; in the data active = inhibition above about 50%;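 note: plate controls were vehicle for no effect and reference inhibitor for full effect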
# D1 mod = allosterically modulates the human D1 dopamine receptor; 5.9% of 58,000 active; AID 641; B-score at 10 µM; HEK293 D1, CRE-luciferase, dopamine EC30 potentiation; actives deviate in either direction;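 active = luminescence count or its row- and column-corrected plate score outside the 99.7% band of the plate's sample wells, on either side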
# M1 antag = M1 muscarinic receptor (rat) antagonism; CHO-M1 cells, Fluo-4 calcium, ACh EC80 antagonist mode; active compounds read low; P08482; B-score at 10 µM; 3.4% of 64,000 active;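 active = calcium fluorescence response, raw or row-and-column corrected B-score, differing from the plate sample mean either way at a set confidence level, mostly lower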
# Numbers without * were called inactive; x = not tested or not shown. Hits are enriched below; roughly 8.2% of the tested compounds scored in any of these assays.
SMILES,M1 ag,RORA act,SF-1 act,HePTP inh,D1 mod,M1 antag
O=C(Nc1ccc2nc3n(c(=O)c2c1)CCCCC3)c1ccccn1,0.038,54*,28,-9,-2,-0.018
Cc1cc(N)c(-n2cc3c(=O)n(C)c(=O)n(C)c3c2)cc1C,-0.44,54*,30,3,0.035,-0.23
Cc1ccccc1-c1n[nH]c(=S)n1C1CCCCC1,x,x,x,-4,x,x
O=C(COc1ccccc1Cl)NNC(=O)c1ccncc1,x,x,x,101*,x,x
O=C(CCn1c(=O)[nH]c2ccsc2c1=O)N1CC(=O)N(CCc2ccccc2)C(=O)C1,0,-18,-8,4,0.11,0.22
Cc1ccc(NC(=O)c2noc3c2CCCCC3)cc1,-0.81,56*,35,4,-1,0.042
COc1ccc(NC(=O)COc2cccc3ccccc23)cc1,x,x,x,-1,x,x
COC(=O)c1[nH]c2ccccc2c1NC(=O)CN1CCCCCC1,-0.61,-2,-5,-3,-0.84,-0.55
CCCC(=O)c1cn(CC(=O)OC)c2ccccc12,0.13,-24,5,4,0.32,0.85
C=C(C)CSc1nc2c(c(=O)[nH]c(=O)n2C)n1Cc1ccccc1,0.19,6,-13,9,11*,-0.025
Nc1ccc2nc(-c3cccc(Cl)c3)oc2c1,x,x,x,-3,x,x
CC(=O)Nc1ccc(Nc2ncnc3c2cnn3-c2cccc(C)c2)cc1,-0.64,66*,24,4,-1,0.071
CCN1CCN(C(=O)CSCc2nc(-c3ccc(OC)c(OC)c3)oc2C)CC1,-0.32,0,1,0,0.056,-0.26
COCCCN(C(C)=O)c1nc(-c2ccccc2)cs1,0.3,35,79*,4,0.15,-0.43
c1csc(CNc2ncnc3sccc23)c1,x,-39,-51,5,-0.21,x
CC(=O)c1sc(NC(=O)C2COc3ccccc3O2)nc1C (stereo not given),-0.51,10,6,7,-8.5*,-0.18
O=C(Nc1ccc(S(=O)(=O)N2CCCCC2)cc1)c1ccc(F)cc1,x,x,x,4,x,x
CCN(CC)S(=O)(=O)c1cccc(S(=O)(=O)c2cccc(S(=O)(=O)N(CC)CC)c2)c1,-0.98,-2,-1,-8,x,-0.24
CCC(C)NC(=O)CN(c1ccc(Br)cc1)S(C)(=O)=O (stereo not given),x,x,x,-7,x,x
O=C(NC(=S)NNc1nc(-c2ccccc2)cs1)c1cc2ccccc2oc1=O,x,x,x,99*,x,x
O=C1CC(NCc2ccncc2)C(=O)N1c1ccc(I)cc1 (stereo not given),x,x,x,2,x,x
CN(C(=O)c1coc(=O)c2ccccc12)c1ccc(F)cc1,-0.13,1,6,6,0.44,0.4
O=C(/C=C\Nc1cccc(F)c1)c1ccc2c(c1)OCO2,0.6,-34,-58,-5,-6.9*,-0.83
Fc1ccccc1-c1nnc(-c2ccc3c(c2)OCO3)o1,x,x,x,2,x,x
N#CCc1ccc(NC(=O)Nc2cccc(Cl)c2)cc1,-0.76,7,79*,8,x,-1.4
SMILES,M1 ag,RORA act,SF-1 act,HePTP inh,D1 mod,M1 antag
O=c1c2[nH]c3ccccc3c2ncn1C1CCCCC1,-0.68,61*,20,9,-0.69,0.32
COCCNC(=O)c1noc2c1CCc1cc(OC)ccc1-2,-1.3,36,72*,4,-0.048,-0.0098
c1ccc(N2CCN(c3c4c(nc5ncnn35)CCC4)CC2)cc1,-2.4,0,-12,5,-0.047,0.58
C=CCN(CC=C)CN1C(=O)C(=O)c2cc(Br)ccc21,x,x,x,-13,x,x
N#Cc1nc(-c2ccc(Cl)cc2)oc1N1CCCCC1,-0.45,-17,-10,5,-0.98,-1.2
O=C(O)/C=C/c1ccc(-c2ccccc2Br)o1,x,x,x,0,x,x
COCCn1c(=O)[nH]c2cc(C(=O)NCCCN3CCN(c4ccc(F)cc4)CC3)ccc2c1=O,0.16,9,0,0,-4.4*,-0.73
CCCCCOC(=O)Nc1nnc(CCC)s1,1.3,13,-2,2,2.4,-0.59
Cc1ccc(N2C(=O)c3ccccc3C2O)nc1 (stereo not given),1.6,-44,-56,7,-6.7*,0.48
CN1C(=O)C(=Cc2ccc(O)c(Cl)c2)C(=O)N(C)C1=O,x,x,x,8,x,x
CC1(C)CC(NC(=S)Nc2cccc(Cl)c2)CC(C)(C)N1,x,x,x,3,x,x
CN(C)S(=O)(=O)c1ccc(C(=O)NCCOc2ccccc2)cc1,-2.2,38,56*,5,-0.49,0.43
O=C(Cn1ncc2c(=O)oc3ccccc3c21)N1CCN(c2ccccn2)CC1,1.9,12,4,-2,0.19,0.43
CC(=O)c1ccc(NC(=S)NC(=O)c2cccnc2)cc1,x,x,x,9,x,x
CCOC(=O)c1c(C)c(C(=O)Nc2ccc(N(C)C)cc2)c(C)n1CC,-1.4,54*,72*,-3,0.7,-1.3
C=C(C)Cn1c(CCNC(=O)CCC)nc2ccccc21,2.1,-6,5,-5,0.1,-0.24
CCOC(=O)C(CCCCOc1ccc(Cl)cc1)C(=O)OCC,x,x,x,-1,x,x
O=C(Nc1cccc(Br)c1)c1cc2ccccc2o1,1.2,71*,46,-11,-0.7,-0.7
COc1ccc(OC)c(N(CC(=O)O)S(=O)(=O)c2ccc(OC)c(OC)c2)c1,x,-4,-6,10,-0.44,x
COc1ccc2sc(NC(C)=O)nc2c1,0.41,56*,50*,5,-0.82,0.42
Cc1ccc2cc(CCNC(=O)c3ccco3)c(=O)[nH]c2c1,1.4,77*,64*,x,0.49,-1.2
CCOC(=O)C(C(=O)Nc1ccccc1)C1CCCCC1 (stereo not given),-0.46,4,5,-6,0.098,-0.26
c1ccc(-n2c(SCC3CCCCO3)nnc2-c2cnccn2)cc1 (stereo not given),-0.0055,3,-2,8,1.7,0.65
CCNC(=O)NC(=O)COC(=O)c1ccccc1SCC(=O)NC(=O)NCC,0.59,31,69*,6,-1.7,0.87
CCCOC(=O)c1c(-c2ccc(OC)c(OC)c2)csc1N,x,x,x,104*,x,x
SMILES,M1 ag,RORA act,SF-1 act,HePTP inh,D1 mod,M1 antag
O=C(O)c1ccc2c(c1)C(=O)N(c1ccc(-c3nc4cc(N5C(=O)c6ccc(C(=O)O)cc6C5=O)ccc4[nH]3)cc1)C2=O,x,x,x,101*,x,x
O=c1[nH]c2ccc(S(=O)(=O)Nc3ccc(-c4nnc5n4CCCCC5)cc3)cc2o1,-0.059,17,4,0,-5*,0.73
CC(C)C1Nc2ccc(S(N)(=O)=O)cc2C2C=CCC21 (stereo not given),2.1*,-2,1,-10,0.071,-0.039
CN(C)C1(c2cccs2)CS(=O)(=O)C1,x,x,x,102*,x,x
CC(C)(C)NC(=O)c1cccc(N2C(=O)c3cccc([N+](=O)[O-])c3C2=O)c1,x,x,x,-3,x,x
CNC(=O)CSc1nnc(-c2cc(C)cc(C)c2)o1,1,0,2,6,-3.2*,0.17
